Shown are actives, neighbours in structure and some others; about 2.3% of the full set was active somewhere.
TRPC4 potent: TRPC4 (mouse) allosteric potentiation; Q9QUQ5; HEK293 TRPC4beta/mu-opioid, DAMGO EC20, Fluo-4 Ca2+ flux; hits give high values; B-score at 10 µM; 310,000 tested, 0.42% active; AID 2227;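 active = B-score of calcium response area above 5 SD of library B-scores, with initial fluorescence ratio within 5 SD of library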
TRPC6 act: mouse TRPC6 channel activation. HEK293-TRPC6 membrane potential dye fluorescence; hits give high values. 310,000 tested, 0.13% active. Q61143. B-score at 10 µM;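 active = B-score of the integrated fluorescence ratio above library mean plus 3 SD, and starting fluorescence ratio within library mean plus 5 SD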;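 also: higher score means more depolarization so channel activation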
Target sequence (Q61143 whole entry, looked up): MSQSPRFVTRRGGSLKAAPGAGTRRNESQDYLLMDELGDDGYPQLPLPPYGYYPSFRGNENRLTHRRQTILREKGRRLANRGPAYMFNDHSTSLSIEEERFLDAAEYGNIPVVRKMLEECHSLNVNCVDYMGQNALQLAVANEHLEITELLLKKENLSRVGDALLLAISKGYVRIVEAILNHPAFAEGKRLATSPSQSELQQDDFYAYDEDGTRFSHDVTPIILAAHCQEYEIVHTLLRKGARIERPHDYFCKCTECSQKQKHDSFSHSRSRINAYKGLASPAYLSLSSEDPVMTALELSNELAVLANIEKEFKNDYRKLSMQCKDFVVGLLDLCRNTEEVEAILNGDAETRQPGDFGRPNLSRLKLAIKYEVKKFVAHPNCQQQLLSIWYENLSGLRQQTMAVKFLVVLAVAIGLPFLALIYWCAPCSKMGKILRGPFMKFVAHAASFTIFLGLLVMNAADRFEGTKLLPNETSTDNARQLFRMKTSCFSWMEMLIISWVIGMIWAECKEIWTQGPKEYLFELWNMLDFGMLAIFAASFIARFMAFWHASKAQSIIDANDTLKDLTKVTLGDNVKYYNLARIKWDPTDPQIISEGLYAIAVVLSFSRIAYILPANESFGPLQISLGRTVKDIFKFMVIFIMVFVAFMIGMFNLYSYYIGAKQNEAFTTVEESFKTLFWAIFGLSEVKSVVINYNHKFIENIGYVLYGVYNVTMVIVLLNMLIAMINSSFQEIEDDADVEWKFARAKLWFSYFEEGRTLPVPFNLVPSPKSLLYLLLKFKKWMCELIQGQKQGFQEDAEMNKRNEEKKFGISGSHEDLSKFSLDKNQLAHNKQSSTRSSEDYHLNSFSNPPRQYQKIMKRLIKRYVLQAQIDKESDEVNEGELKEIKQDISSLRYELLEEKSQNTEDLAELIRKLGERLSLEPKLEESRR
TRPC4 inh: inhibitors of mouse TRPC4 channel | B-score at 10 µM | AID 2247 | Q9QUQ5 | HEK293 TRPC4beta/mu-opioid, DAMGO-evoked Fluo4 calcium flux; hits give low values | 300,000 tested, 0.39% active;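 active = B-score over 3 SD under the library average, no early fluorescence shift, positive overall ratio signal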
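Assay system: HEK293 cells with stable TRPC4beta plus mu-opioid receptor expression. Dosing: single dose. Measured by: Fluo4 Ca2+ flux fluorescence. Also added: DAMGO in two steps, submaximal then maximal. Read-out: B score from integrated Fluo4 fluorescence ratio.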
TRPC6 inh: mouse TRPC6 channel inhibition; HEK293-TRPC6, membrane potential dye, ACh-evoked depolarization; hits give low values; 310,000 tested, 1.1% active; B-score at 10 µM; Q61143;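 active = B-score under library mean minus 3 SD, initial fluorescence not abnormally high, positive integrated signal ratio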;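 also: B-score derived from integrated fluorescence ratio over the kinetic read; more negative B-score means stronger inhibition of depolarization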
CR mimetic SO: caloric restriction mimetics inhibiting age-related superoxide in yeast; S. cerevisiae aged cells, superoxide DHE fluorescence; hits give low values; superoxide response (% of plate mean), % at 10 µM; 330,000 tested, 0.18% active; AID 2690;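 active = superoxide response under a set limit, about three screen SD below normal, cut at about 65% in these data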;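 also: yeast aged for seven days with compound at 30 °C before DHE staining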
TRPC4 agonist: opens the mouse TRPC4 cation channel. 310,000 tested, 0.49% active. B-score at 10 µM. AID 2237. HEK293 TRPC4beta/mu-opioid, Fluo4 calcium fluorescence; hits give high values;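 active = B-score above 5 SD of library B-scores, and initial fluorescence ratio not above library mean plus 5 SD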;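 also: positive B-score marks a calcium rise read as TRPC4 activation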
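System: HEK293 cells stably co-expressing mouse TRPC4beta and mu-opioid receptor; Schedule: Fluo4 dye loading 45 min at room temperature, 110 s recording; Detection: Fluo4 fluorescence, kinetic; Evaluation: B-scored integrated calcium fluorescence ratio; Controls: buffer (low) and maximal DAMGO (high).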
TRPC4 spec 2: mouse TRPC4 off-target activity of TRPC6 inhibitors, second screen | shares compounds with TRPC6 inh | HEK293 TRPC4/MOR, membrane potential dye fluorescence; channel activated by saturating DAMGO dose | inhibition, % at 10 µM | 920 tested, 42% active;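 active = compounds whose fluorescence signal differed from control wells by over 3 SD, either direction, in both duplicate plates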
TRPC4 spec: tests whether TRPC6 inhibitors also affect mouse TRPC4; shares compounds with TRPC6 inh; activity change, negative = inhibition, % at 10 µM; HEK293 TRPC4/mu-opioid, membrane potential fluorescence; 920 tested, 61% active;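 active = rise or fall in signal beyond 3 SD of buffer-only wells in both replicate plates, either sign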;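 also: integrated kinetic ratio of fluorescence range over baseline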
HEK293 MPD ctr 2-1: second check of TRPC6 inhibitor effects in parental HEK293 cells. shares compounds with TRPC6 inh. parental HEK293 membrane potential dye fluorescence; maximal acetylcholine challenge after compound addition. signal change vs control, % at 10 µM. 920 tested, 31% active. AID 2779;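 active = membrane potential signal moving either way by over 3 SD of the maximum-effect control, in both duplicate plates, meaning non-specific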
HEK293 MPD ctr-1: checks TRPC6 inhibitor effects in parental HEK293 cells | shares compounds with TRPC6 inh | parental HEK293 membrane potential dye fluorescence | membrane potential signal change, % at 10 µM | 920 tested, 60% active | AID 2780;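 active = membrane potential signal shifting up or down by more than 3 SD of buffer-only wells, on both duplicate plates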
HEK293 MPD ctr-2: counter-screen for TRPC6 modulators: effect in parental HEK293 cells | shares compounds with TRPC6 inh | membrane potential dye fluorescence | membrane potential signal change, % at 10 µM | 2,400 tested, 51% active | AID 488924;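 active = membrane potential signal moves up or down beyond 5 SD from buffer-only wells, on both duplicate plates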
HEK293 MPD ctr 2-2: parental HEK293 nonspecific activity of TRPC6 modulators, second screen; shares compounds with TRPC6 inh; membrane potential dye fluorescence; after compound, maximal acetylcholine stimulation; inhibition, % at 10 µM; 2,400 tested, 14% active; AID 488926;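 active = membrane potential signal drops by more than 5 SD from the mean control signal, in both duplicate plates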
TRPC4/MOR mod: mouse TRPC4 off-target activity of TRPC6 modulators | shares compounds with TRPC6 inh | HEK293 TRPC4/mu-opioid, membrane potential fluorescence | percent change from control (negative = decrease, positive = increase), % at 10 µM | 2,400 tested, 69% active | AID 488927;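 active = membrane potential signal moved up or down beyond 5 SD of buffer control wells, in both duplicate plates, actives on both sides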
TRPC4 ctr inh 2: second selectivity test of TRPC6 modulators against mouse TRPC4 | 2,400 tested, 55% active | shares compounds with TRPC6 inh | inhibition, % at 10 µM | HEK293 TRPC4/mu-opioid, membrane potential dye fluorescence; stimulated with maximal-effect DAMGO;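 active = drop in membrane potential signal beyond 5 SD of the control wells in both duplicate plates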;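 also: TRPC4 counter screen for TRPC6 hits run under conditions tuned for TRPC6 not TRPC4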
TRPC6 inh conf: mouse TRPC6 inhibitor confirmation. shares compounds with TRPC6 inh. 3,300 tested, 43% active. HEK293-TRPC6, membrane potential dye, ACh-evoked depolarization. inhibition, % at 10 µM;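 active = fluorescence ratio falls more than 5 SD below the full-stimulation control mean, in both duplicate runs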;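 also: integrated fluorescence ratio of peak minus minimum over baseline after agonist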
TRPC6 act conf: confirmation of mouse TRPC6 activators. shares compounds with TRPC6 inh. HEK293-TRPC6 membrane potential dye fluorescence, FDSS. activation, % at 10 µM. 2,800 tested, 11% active;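 active = ratio signal rise beyond 5 SD above unstimulated control wells' mean, seen in both duplicate runs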
Large screens that a line does not name were inactive (follow-up assays come after a bar, where shown).

Cc1ccc2c(c1)sc(-c1ccc(N(C)C)cc1)[n+]2C	TRPC6 inh -5.5 | HEK293 MPD ctr-2 inactive | HEK293 MPD ctr 2-2 84% | TRPC4/MOR mod inactive | TRPC4 ctr inh 2 inactive | TRPC6 inh conf 56% | TRPC6 act conf inactive
CN(CCOc1ccccc1)CC(O)COCc1ccccc1F (stereo not given)	none
Cc1cc(C)c2c(=O)[nH]c(SCC(=O)Nc3cccc(S(=O)(=O)N(C)C)c3)nc2n1	none (no result: TRPC4 potent, TRPC6 act, TRPC4 inh, TRPC6 inh, TRPC4 agonist)
Cc1ccc(Cl)cc1N1CCN(C(=O)CSc2ccsc2[N+](=O)[O-])CC1	none
Cc1ccc(-n2cc(CN3CCNC(=O)CC3)c(-c3ccc(F)cc3)n2)cc1	none
CN(C)CCCN(C(=O)c1ccc(S(=O)(=O)N2CCc3ccccc32)cc1)c1nc2ccc(Cl)cc2s1	none
CCOc1ccc(N2C=Nc3ccc(OCC)cc3C2)cc1	TRPC6 inh -5.7 | HEK293 MPD ctr-2 -82% | HEK293 MPD ctr 2-2 inactive | TRPC4/MOR mod -18% | TRPC4 ctr inh 2 34% | TRPC6 inh conf inactive | TRPC6 act conf inactive
O=C(N/N=C/c1ccc([N+](=O)[O-])cc1)c1cccc2cc[nH]c12	none
CN(C(=O)CCCN1CCCC1=O)C1CCCN(Cc2ccccc2F)C1 (stereo not given)	TRPC6 inh -5.06 (no result: CR mimetic SO) | HEK293 MPD ctr-2 inactive | HEK293 MPD ctr 2-2 inactive | TRPC4/MOR mod inactive | TRPC4 ctr inh 2 inactive | TRPC6 inh conf inactive | TRPC6 act conf inactive
C=CCn1c(NCc2cc(C)ccc2O)nc2ccccc21	none
COc1ccc(C2(C)NC(=O)N(CC(=O)Nc3cccnc3Cl)C2=O)cc1 (stereo not given)	none
O=S(=O)(NCC(c1ccco1)N1CCc2ccccc21)c1ccccc1 (stereo not given)	none
COc1ccc(CC(NC(C)=O)C(=O)NC2CCN(C(=O)c3ccncc3)CC2)cc1OC (stereo not given)	none
CCN(CC)c1nc2ccccc2c(N)c1-c1ccccc1	TRPC4 inh -7, TRPC6 inh -6.9 | TRPC4 spec 2 42% | TRPC4 spec 14% | HEK293 MPD ctr 2-1 inactive | HEK293 MPD ctr-1 9.3% | TRPC6 inh conf inactive | TRPC6 act conf inactive
CC(=O)Nc1ccc(CCc2nc3ccccc3[nH]2)cc1	none
N#Cc1c(N)sc(=S)c2c1CCCCC2	none
COc1ccc(N2CCN(S(=O)(=O)CCNC(=O)COc3ccccc3C)CC2)cc1	TRPC6 inh -8.5 | TRPC4 spec 2 inactive | TRPC4 spec -8.9% | HEK293 MPD ctr 2-1 240% | HEK293 MPD ctr-1 inactive | TRPC6 inh conf inactive | TRPC6 act conf inactive
COc1ccc(CNC2CCCc3ccccc32)c(OC)c1 (stereo not given)	TRPC6 inh -6 | HEK293 MPD ctr-2 218% | HEK293 MPD ctr 2-2 inactive | TRPC4/MOR mod 53% | TRPC4 ctr inh 2 63% | TRPC6 inh conf 64%
COc1ccc(OC2CCN(S(=O)(=O)c3ccc(F)cc3)CC2)cc1	none
O=C1S/C(=C\c2ccc(O)c([N+](=O)[O-])c2)C(=O)N1Cc1cccc([N+](=O)[O-])c1	none
COCCNc1c2c(nc3ccccc13)CCC2	TRPC4 inh -6, TRPC6 inh -5.16 | HEK293 MPD ctr-2 -144.0% | HEK293 MPD ctr 2-2 inactive | TRPC4/MOR mod -26.0% | TRPC4 ctr inh 2 52.5% | TRPC6 inh conf 46.0% | TRPC6 act conf inactive
CN(C)CCCNc1c2c(nc3cc(-c4cccc(F)c4)nn13)CCC2	TRPC6 inh -7.27, TRPC4 agonist 123 | HEK293 MPD ctr-2 inactive | HEK293 MPD ctr 2-2 126.5% | TRPC4/MOR mod -20.5% | TRPC4 ctr inh 2 51.5% | TRPC6 inh conf 78.5% | TRPC6 act conf inactive
CCOC(=O)c1cnc2c(ccc3ccccc32)c1NCCCN(C)C	TRPC6 inh -6.4 | HEK293 MPD ctr-2 inactive | HEK293 MPD ctr 2-2 70% | TRPC4/MOR mod inactive | TRPC4 ctr inh 2 56% | TRPC6 inh conf 48% | TRPC6 act conf inactive
CCN(CC)c1ccc(/C=N\NC(=O)c2cccc3cc[nH]c23)cc1	TRPC6 inh -5.7 | HEK293 MPD ctr-2 inactive | HEK293 MPD ctr 2-2 inactive | TRPC4/MOR mod -12% | TRPC4 ctr inh 2 54% | TRPC6 inh conf inactive | TRPC6 act conf inactive
CC(C)(C)OC(=O)N1CCC(c2cc(=O)n3[nH]cc(C(=O)Nc4ccc(F)c(Cl)c4)c3n2)CC1	none
Cc1ccc2nc(C)cc(N3CCOCC3)c2c1	TRPC6 inh -10.8 | HEK293 MPD ctr-2 -300.5% | HEK293 MPD ctr 2-2 96.5% | TRPC4/MOR mod -45.0% | TRPC4 ctr inh 2 69.0% | TRPC6 inh conf 75.0% | TRPC6 act conf inactive
CN(C)C(CNC(=O)c1ccc2[nH]c(=O)c(=O)[nH]c2c1)c1ccco1 (stereo not given)	none (no result: TRPC4 potent, TRPC6 act, TRPC4 inh, TRPC6 inh, TRPC4 agonist)
N=c1c(C(=O)NCc2ccco2)cc2c(=O)n3ccccc3nc2n1CCc1ccccc1	TRPC6 inh -5.8 | HEK293 MPD ctr-2 -80% | HEK293 MPD ctr 2-2 inactive | TRPC4/MOR mod -30% | TRPC4 ctr inh 2 52% | TRPC6 inh conf 46% | TRPC6 act conf inactive
O=C(COC(=O)c1cc(Cl)nc(Cl)c1)NCc1ccc2c(c1)OCO2	none (no result: TRPC4 potent, TRPC6 act, TRPC4 inh, TRPC6 inh, TRPC4 agonist)

Assay outcomes from PubChem.
